Experimental data reported in ChEMBL document CHEMBL5046312, “Rational Design of an Orally Active Anticancer Fluoropyrimidine, Pencitabine, a Hybrid of Capecitabine and Gemcitabine” (ACS Med Chem Lett, 2022).

Key:
HCT-116 [1] = experiment: Antiproliferative activity against human HCT-116 cells assessed as reduction in cell viability incubated for 72 hrs by MTT assay; format: functional, cell-based; conditions: HCT-116, 72 h
Outline: (§1)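 Growth inhibition after 72 h continuous exposure of HCT-116 colorectal carcinoma or KG-1 acute myelogenous leukemia cells; concentration giving 50% inhibition taken from dose–response curves.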

KG-1 = experiment: Antiproliferative activity against human KG-1 cells assessed as reduction in cell viability incubated for 72 hrs by MTT assay; format: functional, cell-based; conditions: KG-1, 72 h; outline: as §1
SK-BR-3 [2] = experiment: Induction of DNA damage in human SK-BR-3 cells assessed as increase in tail DNA measured at 1 uM after 72 hrs by neutral comet assay relative to control; format: functional; conditions: in the assay text read “alkaline comet assay” for “neutral comet assay”
Outline: (§2)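 Comet assay scoring DNA damage as % DNA in tail; cells exposed to 0.5, 1.0 or 2.0 μM etoposide or 1.0, 3.0 or 10 μM test nucleoside; mean of scored comets per sample with SE and 80% confidence interval.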

SK-BR-3 [3] = experiment: Induction of DNA damage in human SK-BR-3 cells assessed as increase in tail DNA measured at 3 uM after 72 hrs by neutral comet assay relative to control; format: functional; conditions: in the assay text read “alkaline comet assay” for “neutral comet assay”; outline: as §2
SK-BR-3 [4] = experiment: Induction of DNA damage in human SK-BR-3 cells assessed as increase in tail DNA measured at 10 uM after 72 hrs by neutral comet assay relative to control; format: functional; conditions: in the assay text read “alkaline comet assay” for “neutral comet assay”; outline: as §2
HCT-116 [5] = experiment: Antitumor activity against human HCT-116 cells xenografted in athymic nude mouse assessed as tumor growth inhibition at 25 mg/kg, po administered for 26 days relative to control; format: functional; conditions: HCT-116, po, 624 h, time 26 day
Outline: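 Subcutaneous HCT-116 human colorectal carcinoma xenografts in athymic female nude mice; oral dosing at 25 mg/kg over a 26-day period, with capecitabine given as positive control; tumor growth followed, N = 3, SD shown.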

SK-BR-3 [6] = experiment: Induction of DNA damage in human SK-BR-3 cells assessed as increase in tail DNA measured at 0.5 uM after 72 hrs by neutral comet assay relative to control; format: functional; conditions: in the assay text read “alkaline comet assay” for “neutral comet assay”; outline: as §2
SK-BR-3 [7] = experiment: Induction of DNA damage in human SK-BR-3 cells assessed as increase in tail DNA measured at 2 uM after 72 hrs by neutral comet assay relative to control; format: functional; conditions: in the assay text read “alkaline comet assay” for “neutral comet assay”; outline: as §2

| Compound | IC50 (HCT-116 [1]) [nM] | IC50 (KG-1) [nM] | Activity (SK-BR-3 [2]) [%] | also measured |
| --- | --- | --- | --- | --- |
| CCCCCOC(=O)Nc1nc(=O)n([C@@H]2O[C@H](C)[C@@H](O)[C@H]2O)cc1F [CAPECITABINE] | 34200 | 8900 | – | – |
| Nc1ccn([C@@H]2O[C@H](CO)[C@@H](O)C2(F)F)c(=O)n1 [GEMCITABINE] | 50 | 18 | – | – |
| Nc1nc(=O)n([C@@H]2O[C@H](CO)[C@@H](O)C2(F)F)cc1F | – | – | 20.7 | Activity (SK-BR-3 [3]): 24.28%; Activity (SK-BR-3 [4]): 26.73% |
| CCCCCOC(=O)Nc1nc(=O)n([C@@H]2O[C@H](CO)[C@@H](O)C2(F)F)cc1F | 370 | 130 | – | inhibition in vivo at 25 mg/kg (HCT-116 [5]): 40% |
| COc1cc([C@@H]2c3cc4c(cc3[C@@H](O[C@@H]3O[C@@H]5CO[C@@H](C)O[C@H]5[C@H](O)[C@H]3O)[C@H]3COC(=O)[C@H]23)OCO4)cc(OC)c1O [ETOPOSIDE] | – | – | 24.98 | Activity (SK-BR-3 [6]): 15.87%; Activity (SK-BR-3 [7]): 35.17% |
